Measurements gathered from unrelated publications.
Target: Ephrin type-B receptor 6 (EPHB6, Homo sapiens, UniProt O15197)
Residues used in one study (O15197 32-1021): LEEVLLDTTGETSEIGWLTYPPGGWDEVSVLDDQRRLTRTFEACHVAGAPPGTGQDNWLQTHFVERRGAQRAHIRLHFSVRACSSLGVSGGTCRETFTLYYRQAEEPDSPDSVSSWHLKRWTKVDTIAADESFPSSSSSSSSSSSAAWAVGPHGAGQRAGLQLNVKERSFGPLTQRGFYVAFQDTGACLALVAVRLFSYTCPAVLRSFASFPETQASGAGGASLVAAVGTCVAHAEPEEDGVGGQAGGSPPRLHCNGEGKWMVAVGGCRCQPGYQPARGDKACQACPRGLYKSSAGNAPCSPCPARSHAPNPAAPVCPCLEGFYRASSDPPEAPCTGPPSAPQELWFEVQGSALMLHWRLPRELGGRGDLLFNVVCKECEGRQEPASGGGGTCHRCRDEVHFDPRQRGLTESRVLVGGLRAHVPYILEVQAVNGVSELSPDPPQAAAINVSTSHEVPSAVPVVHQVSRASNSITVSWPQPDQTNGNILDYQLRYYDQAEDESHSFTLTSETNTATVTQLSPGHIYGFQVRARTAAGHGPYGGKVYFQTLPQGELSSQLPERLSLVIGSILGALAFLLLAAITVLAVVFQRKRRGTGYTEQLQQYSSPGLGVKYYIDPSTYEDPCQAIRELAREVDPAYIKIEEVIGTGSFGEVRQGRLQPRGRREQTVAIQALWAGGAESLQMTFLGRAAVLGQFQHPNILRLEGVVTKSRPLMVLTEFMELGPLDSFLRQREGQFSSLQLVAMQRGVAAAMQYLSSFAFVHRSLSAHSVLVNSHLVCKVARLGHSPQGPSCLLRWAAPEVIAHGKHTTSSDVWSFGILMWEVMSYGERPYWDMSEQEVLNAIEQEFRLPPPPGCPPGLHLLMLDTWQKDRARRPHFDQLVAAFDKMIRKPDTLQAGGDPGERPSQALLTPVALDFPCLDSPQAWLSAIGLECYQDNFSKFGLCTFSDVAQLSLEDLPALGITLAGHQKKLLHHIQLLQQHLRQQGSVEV

SMILES | observed | method | concentration | remaining binding [%]
O=C(NCCCN1CCOCC1)c1ccc(Nc2nccc(-c3cc4ccccc4s3)n2)cc1 | binding | competition with immobilised ligand | 1 µM | 18
C[C@@]1(Cc2ccc(C#N)cc2)C(=O)N(c2cc(Cl)cc(Cl)c2)c2ncc(C(=O)NC3(c4nc(C5CCC5)no4)CC3)n21 | cell-free assay | competition with immobilised ligand | 1 µM | 100
CCN1CCN(Cc2ccc(C(=O)Nc3ccc(C)c(Oc4ccc5c(c4)CC(=O)N5)c3)cc2C(F)(F)F)CC1 | binding | competition with immobilised ligand | 1 µM | 91
C=CC(=O)N1CCC(C(=O)NCC(=O)N2CCN(c3nc(-c4cnc(N)nc4C(F)F)nc(N4CCOCC4)n3)CC2)CC1 | binding | competition with immobilised ligand | 1 µM | 65
Cc1cnn2ncc(-c3ccnc(N(C)C)n3)c2c1 | binding | – | 1 µM | 80
COc1cnc(Nc2cccc(S(N)(=O)=O)c2)nc1N1CCN(c2ccccc2)C(=O)C1 | binding | competition with immobilised ligand | 1 µM | 90
COc1ccnn2ncc(-c3ccnc(N(C)C)n3)c12 | binding | – | 1 µM | 27
CS(=O)(=O)N1CCCC(NC(=O)[C@H](CCC2CCCCC2)NC(=O)c2ccc(CNC(=O)c3cnc4ccccn34)cc2)C1 (stereo partly shown) | cell-free assay | competition with immobilised ligand | 0.1 µM | 98
CN(c1nccc(-c2cnn3ncccc23)n1)C1CC1 | binding | – | 1 µM | 100
O=C(Nc1cccnn1)N1CCC(=Cc2cccc(Oc3ccc(C(F)(F)F)cn3)c2)CC1 | cell-free assay | competition with immobilised ligand | 1 µM | 100
N[C@@H]1CCN(c2nccc(-c3cnn4ncccc34)n2)C1 | binding | – | 1 µM | 52
Cc1nc(N2CC[C@@H](O)C2)ncc1-c1cc(C(F)(F)F)cc2[nH]ncc12 | binding | competition with immobilised ligand | 1 µM | 36
C[C@@H]1CCN(c2nccc(-c3cnn4ncccc34)n2)C1 | binding | – | 1 µM | 93
C[C@H](NC(=O)c1cnc2n1[C@](C)(Cc1ccc(C#N)cc1)C(=O)N2c1cc(Cl)c(F)c(Cl)c1)C(=O)NC1(c2ccccn2)CC1 | cell-free assay | competition with immobilised ligand | 1 µM | 100
Nc1ncc2c(n1)-c1c([nH]c3ccc(C#CC4CC4)cc13)CCCC2 | binding | competition with immobilised ligand | 1 µM | 84
CN(C)c1ncc(F)c(-c2cnn3ncccc23)n1 | binding | – | 1 µM | 77
C[C@@H](c1ccc(-n2cnc3c(N)ncnc32)cc1)N1CCc2nn(C)c(Cc3ccccc3)c2C1=O | binding | competition with immobilised ligand | 0.1 µM | 51
C[C@@H]1CN(c2cc(-c3n[nH]c4ccc(OC5(C)CC5)cc34)ncn2)C[C@H](C)O1 | cell-free assay | competition with immobilised ligand | 0.1 µM | 91
O=C(c1ccc(Nc2nccc(-c3cc4ccccc4s3)n2)cc1)N1CCC(N2CCCC2)CC1 | binding | competition with immobilised ligand | 1 µM | 2.5
O=C(Nc1c[nH]nc1C(=O)NC1CCNCC1)c1cc(F)cc(F)c1 | binding | competition with immobilised ligand | 1 µM | 100
O=C(Nc1cccnn1)N1CC(C/C=C/c2cncc(Oc3ccc(C(F)(F)F)cn3)n2)C1 | cell-free assay | competition with immobilised ligand | 1 µM | 87
O=C(NCCCN1CCOCC1)c1ccc(Nc2ncc(Cl)c(-c3ccc(Cl)s3)n2)cc1 | binding | competition with immobilised ligand | 1 µM | 13
